Measurements from ChEMBL document CHEMBL3868585, “Absolute Configuration of Dihydro-β-agarofuran Sesquiterpenes from Maytenus jelskii and Their Potential Antitumor-Promoting Effects” (J Nat Prod, 2016).

What was measured:
Type in all cases: cell-based
Settings in all cases: human gammaherpesvirus 4
Raji [1] = test: Inhibition of TPA-induced EBV-early antigen activation in human Raji cells assessed as cell viability at 1000 molar ratio per TPA after 48 hrs by trypan blue staining method
Outline: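 Raji cells treated 48 h at 37 °C with n-butyric acid (4 mmol), TPA (32 pmol) and test compound in DMSO at 1000 mol ratio/TPA; viability determined by Trypan Blue staining.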

Raji [2] = test: Inhibition of TPA-induced EBV-early antigen activation in human Raji cells after 48 hrs by immunofluorescence method relative to TPA
Outline: (§1)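 Raji cells (EBV genome-carrying, virus nonproducer) grown in RPMI1640 with 10% FBS; 1 × 10^6 cells incubated 48 h at 37 °C in 1 mL medium with n-butyric acid (4 mmol), TPA (32 pmol) in DMSO, and test compound in 5 μL DMSO at 10, 100, 500 or 1000 mol ratio/TPA. EA-positive cells detected by indirect immunofluorescence with NPC patient serum, ≥500 cells counted; triplicates, expressed relative to butyrate+TPA control (100%).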

Raji [3] = test: Inhibition of TPA-induced EBV-early antigen activation in human Raji cells assessed as remaining activity at 100 molar ratio per TPA after 48 hrs by immunofluorescence method relative to TPA; outline: as §1
Raji [4] = test: Inhibition of TPA-induced EBV-early antigen activation in human Raji cells at 1000 molar ratio per TPA after 48 hrs by immunofluorescence method relative to TPA; outline: as §1
Raji [5] = test: Inhibition of TPA-induced EBV-early antigen activation in human Raji cells at 500 molar ratio per TPA after 48 hrs by immunofluorescence method relative to TPA; outline: as §1
Raji [6] = test: Inhibition of TPA-induced EBV-early antigen activation in human Raji cells at 10 molar ratio per TPA after 48 hrs by immunofluorescence method relative to TPA; outline: as §1
Raji [7] = test: Inhibition of TPA-induced EBV-early antigen activation in human Raji cells at 100 molar ratio per TPA after 48 hrs by immunofluorescence method relative to TPA; outline: as §1

Row | SMILES | Cell viability (Raji [1]) [%] | inhibition (Raji [2]) | Activity (Raji [3]) [%] | inhibition (Raji [4]) [%] | inhibition (Raji [5]) [%] | inhibition (Raji [6]) [%] | inhibition (Raji [7]) [%]
1 | CC(=O)O[C@@H]1[C@H](OC(C)=O)[C@@H](C)[C@@]23C[C@@H](C[C@H](OC(=O)c4ccccc4)[C@]2(C)[C@H]1OC(=O)c1ccco1)C(C)(C)O3 | > 60 | Dose-dependent effect | – | – | – | – | –
2 | CC(=O)O[C@H]1[C@H](OC(=O)c2ccccc2)C[C@](C)(O)[C@]23OC(C)(C)[C@H](C[C@H](OC(=O)c4ccco4)[C@]12C)[C@H]3OC(=O)c1ccccc1 | > 60 | Dose-dependent effect | – | – | – | – | –
3 | CC(=O)O[C@@H]1C[C@](C)(O)[C@@]23C[C@@H](C[C@H](OC(=O)/C=C/c4ccccc4)[C@]2(C)[C@H]1OC(=O)c1ccco1)C(C)(C)O3 | > 60 | Dose-dependent effect | – | – | – | – | –
4 | CC(=O)O[C@H]1[C@H](OC(=O)c2ccccc2)[C@@]2(C)[C@@H](OC(=O)/C=C/c3ccccc3)[C@@H](O)[C@@H]3C[C@]2(OC3(C)C)[C@@](C)(O)[C@H]1OC(C)=O | > 60 | Dose-dependent effect | – | – | – | – | –
5 | CC(=O)O[C@@H]1[C@H](O)[C@@H](C)[C@]23OC(C)(C)[C@H](C[C@H](OC(=O)/C=C/c4ccccc4)[C@]2(C)[C@H]1OC(=O)c1ccccc1)[C@H]3O | > 60 | Dose-dependent effect | – | – | – | – | –
6 | CC(=O)O[C@@H]1C[C@](C)(O)[C@@]23C[C@@H](C[C@H](OC(=O)c4ccccc4)[C@]2(C)[C@H]1OC(=O)c1ccco1)C(C)(C)O3 | > 60 | Dose-dependent effect | – | – | – | – | –
7 | CC(=O)O[C@H]1[C@H](OC(=O)c2ccccc2)[C@@]2(C)[C@@H](OC(=O)/C=C/c3ccccc3)C[C@]3(O)C[C@]2(OC3(C)C)[C@@](C)(O)[C@H]1OC(C)=O | > 60 | Dose-dependent effect | – | – | – | – | –
8 | CC(=O)O[C@@H]1[C@H](O)[C@@H](C)[C@]23OC(C)(C)[C@H](C[C@H](OC(=O)c4ccccc4)[C@]2(C)[C@H]1OC(=O)c1ccccc1)[C@H]3OC(C)=O | > 60 | Dose-dependent effect | 81 | – | – | – | –
9 | CC(=O)OC[C@]12[C@@H](OC(=O)c3ccco3)C[C@@H]3[C@@H](OC(=O)c4ccccc4)[C@]1(OC3(C)C)[C@@](C)(O)C[C@@H](OC(C)=O)[C@@H]2OC(C)=O | > 60 | Dose-dependent effect | 81.9 | – | – | – | –
10 | CC1(C)O[C@]23C[C@H]1C[C@H](OC(=O)c1ccccc1)[C@]2(C)[C@@H](OC(=O)c1ccco1)CC[C@]3(C)O | > 60 | Dose-dependent effect | – | – | – | – | –
11 | CC(=O)O[C@H]1[C@H](OC(=O)c2ccco2)[C@@]2(C)[C@@H](OC(=O)c3ccccc3)C[C@@H]3C[C@]2(OC3(C)C)[C@@](C)(O)[C@H]1OC(C)=O | > 60 | Dose-dependent effect | – | – | – | – | –
12 | CC(=O)O[C@@H]1[C@H](O)[C@@H](C)[C@]23OC(C)(C)[C@H](C[C@H](OC(=O)/C=C/c4ccccc4)[C@]2(C)[C@H]1OC(=O)c1ccccc1)[C@H]3OC(C)=O | > 60 | Dose-dependent effect | – | – | – | – | –
13 | CC(=O)O[C@@H]1[C@H](O)[C@@H](C)[C@]23OC(C)(C)[C@H]([C@H](OC(C)=O)[C@H](OC(=O)c4ccccc4)[C@]2(C)[C@H]1OC(=O)c1ccccc1)[C@H]3OC(C)=O | > 60 | Dose-dependent effect | 79.5 | – | – | – | –
14 | CC(=O)O[C@@H]1[C@H](O)[C@@H](C)[C@]23OC(C)(C)[C@H]([C@H](OC(C)=O)[C@H](OC(=O)c4ccccc4)[C@]2(C)[C@H]1OC(=O)c1ccccc1)[C@H]3O | > 60 | Dose-dependent effect | 76.3 | 100 | 69.9 | 2.2 | 23.7
15 | CC(=O)O[C@H]1[C@H](OC(=O)c2ccccc2)[C@@]2(C)[C@@H](OC(=O)/C=C/c3ccccc3)C[C@@H]3[C@@H](OC(C)=O)[C@]2(OC3(C)C)[C@@](C)(O)[C@H]1OC(=O)c1cccnc1 | > 60 | Dose-dependent effect | – | – | – | – | –
16 | CC(=O)O[C@@H]1[C@H](O)[C@@H](C)[C@]23OC(C)(C)[C@H]([C@H](OC(C)=O)[C@H](OC(=O)c4ccccc4)[C@]2(C)[C@H]1OC(=O)c1ccoc1)[C@H]3OC(C)=O | > 60 | Dose-dependent effect | 87 | – | – | – | –
17 | CC(=O)O[C@H]1[C@H](OC(=O)c2ccccc2)[C@@]2(C)[C@@H](OC(=O)/C=C/c3ccccc3)[C@@H](O)[C@@H]3[C@@H](O)[C@]2(OC3(C)C)[C@@](C)(O)[C@H]1OC(C)=O | > 60 | Dose-dependent effect | 85 | – | – | – | –
18 | CC(=O)O[C@H]1[C@@H]2C[C@@]3(OC2(C)C)[C@](C)([C@H]1OC(=O)c1ccccc1)[C@@H](OC(=O)c1ccccc1)[C@H](OC(C)=O)[C@H](OC(C)=O)[C@]3(C)O | > 60 | Dose-dependent effect | 79.3 | – | – | – | –
19 | CC(=O)O[C@H]1[C@H](OC(=O)c2ccccc2)C[C@](C)(O)[C@]23OC(C)(C)[C@H](C[C@H](OC(=O)c4ccco4)[C@]12CO)[C@H]3OC(=O)c1ccccc1 | > 60 | Dose-dependent effect | 82.2 | – | – | – | –
20 | CC(=O)O[C@H]1[C@H](OC(=O)c2ccccc2)[C@@]2(C)[C@@H](OC(=O)/C=C/c3ccccc3)[C@@H](O)[C@@H]3[C@@H](OC(C)=O)[C@]2(OC3(C)C)[C@@](C)(O)[C@H]1OC(C)=O | > 60 | Dose-dependent effect | 88.6 | – | – | – | –
